Consider twelve compounds from ChEMBL document CHEMBL1133688, “Hunting the emesis and efficacy targets of PDE4 inhibitors: identification of the photoaffinity probe 8-(3-azidophenyl)-6- [(4-iodo-1H-1-imidazolyl)methyl]quinoline (APIIMQ)” (J Med Chem, 2000).

Sequence of 3',5'-cyclic-AMP phosphodiesterase 4A (P27815 whole entry): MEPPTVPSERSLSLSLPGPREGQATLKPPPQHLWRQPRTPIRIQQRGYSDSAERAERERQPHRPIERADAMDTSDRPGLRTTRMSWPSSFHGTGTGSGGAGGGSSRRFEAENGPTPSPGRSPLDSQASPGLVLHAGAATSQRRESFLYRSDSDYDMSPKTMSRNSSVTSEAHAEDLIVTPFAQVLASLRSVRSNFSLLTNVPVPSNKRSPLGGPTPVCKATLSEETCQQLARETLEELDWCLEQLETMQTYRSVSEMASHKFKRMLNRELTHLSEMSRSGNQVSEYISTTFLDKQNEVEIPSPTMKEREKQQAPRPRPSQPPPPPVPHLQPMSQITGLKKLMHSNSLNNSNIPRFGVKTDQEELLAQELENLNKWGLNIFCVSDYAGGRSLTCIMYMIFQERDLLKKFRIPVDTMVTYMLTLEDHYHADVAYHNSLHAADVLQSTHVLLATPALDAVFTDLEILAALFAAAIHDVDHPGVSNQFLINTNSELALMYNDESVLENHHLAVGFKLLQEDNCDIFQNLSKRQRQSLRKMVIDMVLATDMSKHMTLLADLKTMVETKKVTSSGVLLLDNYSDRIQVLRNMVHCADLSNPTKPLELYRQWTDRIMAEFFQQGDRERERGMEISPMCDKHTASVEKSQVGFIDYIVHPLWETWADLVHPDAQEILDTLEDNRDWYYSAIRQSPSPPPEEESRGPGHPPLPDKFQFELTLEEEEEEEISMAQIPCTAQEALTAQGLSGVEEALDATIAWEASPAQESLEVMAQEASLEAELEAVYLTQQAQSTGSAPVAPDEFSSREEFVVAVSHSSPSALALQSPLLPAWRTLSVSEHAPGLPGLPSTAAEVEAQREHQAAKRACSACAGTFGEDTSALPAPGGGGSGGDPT

The first experiment addresses 3',5'-cyclic-AMP phosphodiesterase 4A (Homo sapiens, UniProt P27815). Nature of the experiment: Inhibition of recombinant human PDE4A expressed in Sf9 cells. In outline: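 Inhibition of the purified enzyme's catalytic activity (cAMP hydrolysis) was measured, and IC50 was derived.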
Broadly, the IC50 is the concentration needed to halve the response being measured. Regarding `[N-]=[N+]=Nc1cc(-c2cccc(I)c2)c2ncccc2c1`, the IC50 is 28 nM. As for `[N-]=[N+]=Nc1cccc(-c2cc(Cn3cnc(I)c3)cc3cccnc23)c1`, the IC50 amounted to 0.4 nM. Consider `c1ccc(-c2cc(Cn3ccnc3)cc3cccnc23)cc1`, for which the IC50 stood at 9 nM. On to `O=c1c2c(ncn2Cc2ccccc2)c2cccnc2n1-c1ccccc1`, for which the IC50 came to 0.6 nM. As for `[N-]=[N+]=Nc1cccc(-c2cc(Cc3ccncc3)cc3cccnc23)c1`, the IC50 amounted to 0.2 nM. By Ki is commonly meant the dissociation constant of the complex between target and ligand, obtained from inhibition or displacement. For the compound `COc1ccc([C@H](Cc2ccncc2)c2ccccc2)cc1OC1CCCC1` [CDP840], the Ki was determined as 4 nM.

Consider `O=[N+]([O-])c1cccc(-c2cc(Cc3ccncc3)cc3cccnc23)c1`, for which the IC50 worked out at 0.07 nM. Turning to `[N-]=[N+]=Nc1ccc(I)c(-c2cc(Cc3ccncc3)cc3cccnc23)c1`, the IC50 stood at 3.3 nM. In the case of `O=C(c1ccccc1)c1cc(-c2cccc(I)c2)c2ncccc2c1`, the IC50 was 15 nM. On to `O=c1c2c(ncn2Cc2cc(I)cc(C3(C(F)(F)F)N=N3)c2)c2cccnc2n1-c1ccccc1`, for which the IC50 worked out at 250 nM. Take `[N-]=[N+]=Nc1cccc(-c2cc(I)cc3cccnc23)c1`: the IC50 was 2.7 nM.

Turning to `COc1ccc(C2CC(=O)N(Cc3cc(I)cc(C4(C(F)(F)F)N=N4)c3)C2)cc1OC1CCCC1` (centres undefined), the IC50 turned out to be 35 nM.

The species named for the next experiment is Homo sapiens. Kind of experiment: Inhibition of LPS-induced TNF-alpha secretion in human whole blood. The experiment is classed as functional.
Compound `[N-]=[N+]=Nc1cccc(-c2cc(Cn3cnc(I)c3)cc3cccnc23)c1` showed an IC50 of 2000 nM.

The species named for the next experiment is Cavia porcellus. Kind of experiment: Bronchoconstriction effect in ovalbumin-induced guinea pig model. It is filed as functional.
One may read the ED50 as the dose at which the effect has come halfway, by size or by number of responders. In the case of `[N-]=[N+]=Nc1cccc(-c2cc(Cn3cnc(I)c3)cc3cccnc23)c1`, the ED50 was 0.3 mg/kg.
